Data on 77 molecules can be found in ChEMBL document CHEMBL1124015, “Methods for drug discovery: development of potent, selective, orally effective cholecystokinin antagonists” (J Med Chem, 1988).

In one assay the target is GABA-A receptor; anion channel. The experiment in a line: Inhibition of [3H]flunitrazepam binding to GABA-A benzodiazepine receptor of guinea brain. Further details: species or system Cavia porcellus.
Details: not given
Broadly, the IC50 is the concentration that gives 50% inhibition. A low value points to greater potency. In turn, `CN1C(=O)[C@@H](N)N=C(c2ccccc2)c2ccccc21` displayed an IC50 of over 100000 nM.
Take `CN1C(=O)C(NC(=O)c2cc3ccccc3n2C)N=C(c2ccccc2)c2ccccc21` (stereo not drawn): the IC50 was over 100000 nM.

The target in the next assay is T1, Cholecystokinin receptor type A (Rattus norvegicus, UniProt P30551).
T1 sequence (P30551 whole entry): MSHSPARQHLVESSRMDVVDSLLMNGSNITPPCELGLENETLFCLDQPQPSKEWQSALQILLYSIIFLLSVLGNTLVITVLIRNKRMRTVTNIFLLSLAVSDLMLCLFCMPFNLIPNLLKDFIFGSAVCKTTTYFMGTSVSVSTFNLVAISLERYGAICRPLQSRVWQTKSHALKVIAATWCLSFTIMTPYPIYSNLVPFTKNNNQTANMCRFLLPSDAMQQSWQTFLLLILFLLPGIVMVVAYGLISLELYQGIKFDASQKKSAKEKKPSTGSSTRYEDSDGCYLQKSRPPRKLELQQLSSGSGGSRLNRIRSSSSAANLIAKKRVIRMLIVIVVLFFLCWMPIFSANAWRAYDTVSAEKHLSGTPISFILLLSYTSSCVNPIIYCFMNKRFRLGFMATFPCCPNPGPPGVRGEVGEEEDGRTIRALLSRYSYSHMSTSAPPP
The experiment in a line: Half-maximal inhibition of [125I]CCK-33 binding to cholecystokinin A receptor from rat pancreatic tissue.
Details: not given
As to `O=C(NC1N=C(c2ccccc2F)c2ccccc2NC1=O)c1cc2cc(Cl)ccc2[nH]1` (stereo not drawn), the IC50 worked out at 71 nM.
On the same count and under the same terms, the same measure for `Cc1ccc(C(=O)NC2N=C(c3ccccc3F)c3ccccc3NC2=O)cc1` (stereo not drawn): 21 nM; for `COc1ccc2[nH]c(C(=O)NC3N=C(c4ccccc4F)c4ccccc4NC3=O)cc2c1` (stereo not drawn): 200 nM.
On the same count and under the same terms, the same measure for `CN1C(=O)C(NC(=O)c2cccc(I)c2)N=C(c2ccccc2F)c2ccccc21` (stereo not drawn): 0.75 nM; for `O=C(NC1N=C(c2ccccc2F)c2ccccc2NC1=O)c1cc2cc(Br)ccc2[nH]1` (stereo not drawn): 120 nM.
Same read-out and setting: the same measure for `O=C(NC1N=C(c2ccccc2)c2ccccc2NC1=O)c1ccc(C(F)(F)F)cc1` (stereo not drawn): 240 nM; for `CN1C(=O)C(N(C)C(=O)c2ccccc2Cl)N=C(c2ccccc2)c2ccccc21` (stereo not drawn): 58000 nM; for `O=C(NC1N=C(c2ccccc2)c2ccccc2NC1=O)c1ccccc1Cl` (stereo not drawn): 7500 nM.
Take `O=C(O)CN1C(=O)C(NC(=O)c2ccc(Cl)cc2)N=C(c2ccccc2F)c2ccccc21` (stereo not drawn): the IC50 was found to be 32 nM.
In turn, `O=C1Nc2ccccc2C(c2ccccc2F)=NC1NCc1cc2ccccc2[nH]1` (stereo not drawn) returned an IC50 of 87 nM.
On the same count and under the same terms, the same measure for `CN1C(=O)[C@@H](NC(=O)c2cc3ccccc3[nH]2)N=C(c2ccccc2F)c2ccccc21`: 6 nM; for `O=C(O)CN1C(=O)C(NC(=O)c2cc3ccccc3[nH]2)N=C(c2ccccc2F)c2ccccc21` (stereo not drawn): 1.5 nM.
Still for that read-out and setting: as for `O=C(NC1N=C(c2ccccc2F)c2ccccc2NC1=O)c1ccc[nH]1` (stereo not drawn), the figure is 110 nM; as for `CCCCCc1ccc(C(=O)NC2N=C(c3ccccc3)c3ccccc3NC2=O)cc1` (stereo not drawn), 27000 nM.
Still for that read-out and setting: the same measure for `N#Cc1ccc(C(=O)NC2N=C(c3ccccc3)c3ccccc3NC2=O)cc1` (stereo not drawn): 730 nM; for `CN1C(=O)C(NC(=O)c2cc3ccccc3[nH]2)N=C(c2ccccc2F)c2ccccc21` (stereo not drawn): 1.4 nM; for `O=C(NC1N=C(c2ccccc2)c2ccccc2NC1=O)c1ccc2ccccc2c1` (stereo not drawn): 20 nM.
Molecule `O=C(NC1N=C(c2ccccc2F)c2ccccc2NC1=O)c1ccc(Cl)cc1` (stereo not drawn) had an IC50 of 6 nM.
On the same count and under the same terms, as for `CCCCCc1ccc(C(=O)NC2N=C(c3ccccc3F)c3ccccc3N(C)C2=O)cc1` (stereo not drawn), the figure is 1100 nM; as for `CN1C(=O)[C@@H](NC(=O)[C@H](N)Cc2ccccc2)N=C(c2ccccc2)c2ccccc21`, 1900 nM; as for `O=C(NC1N=C(c2ccccc2F)c2ccccc2NC1=O)c1c(F)c(F)c(F)c(F)c1F` (stereo not drawn), over 10000 nM.
The same measure, in the same setting: as for `CN1C(=O)[C@@H](NC(=O)c2ccc(I)cc2)N=C(c2ccccc2F)c2ccccc21`, the figure is 0.8 nM.
Regarding `O=C(NC1N=C(c2ccccc2)c2ccccc2NC1=O)c1ccc(Cl)cc1` (stereo not drawn), the IC50 turned out to be 41 nM.
As to `NC1N=C(c2ccccc2)c2ccccc2NC1=O` (stereo not drawn), the IC50 is over 100000 nM.
For the molecule `CN1C(=O)[C@H](NC(=O)[C@H](N)Cc2ccccc2)N=C(c2ccccc2)c2ccccc21`, the half-inhibitory concentration (IC50) amounted to 100000 nM.
Still for that read-out and setting: as for `CC1(C(=O)NC2N=C(c3ccccc3F)c3ccccc3NC2=O)C=Cc2ccccc21` (stereo not drawn), the figure is 22 nM; as for `CC(C)(C)OC(=O)N[C@H](Cc1ccccc1)C(=O)NC1N=C(c2ccccc2)c2ccccc2NC1=O` (stereo partly drawn), 2700 nM.
As to `CCCc1ccc(C(=O)NC2N=C(c3ccccc3)c3ccccc3NC2=O)cc1` (stereo not drawn), the IC50 was found to be 3600 nM.
The same measure, in the same setting: as for `CN1C(=O)C(NC(=O)c2ccccc2Cl)N=C(c2ccccc2)c2ccccc21` (stereo not drawn), the figure is 3400 nM; as for `CCCCCc1ccc(C(=O)N[C@H]2N=C(c3ccccc3F)c3ccccc3N(C)C2=O)cc1`, 690 nM.
Same read-out and setting: as for `CN1C(=O)C(NC(=O)[C@@H](Cc2ccccc2)NC(=O)OC(C)(C)C)N=C(c2ccccc2)c2ccccc21` (stereo partly drawn), the figure is 700 nM.
Still for that read-out and setting: the same measure for `CC(=O)NC1N=C(c2ccccc2F)c2ccccc2NC1=O` (stereo not drawn): 40000 nM; for `CN1C(=O)[C@@H](NC(=O)c2ccc(Br)cc2)N=C(c2ccccc2F)c2ccccc21`: 0.8 nM.
With `CSc1ccc(C(=O)NC2N=C(c3ccccc3)c3ccccc3NC2=O)cc1` (stereo not drawn), the IC50 is 220 nM.
On the same count and under the same terms, as for `CN(C)c1ccc(C(=O)NC2N=C(c3ccccc3F)c3ccccc3NC2=O)cc1` (stereo not drawn), the figure is 270 nM; as for `O=C(NC1N=C(c2ccccc2F)c2ccccc2NC1=O)c1cc2ccccc2o1` (stereo not drawn), 9 nM; as for `CN1C(=O)[C@@H](NC(=O)c2ccc(C(F)(F)F)cc2)N=C(c2ccccc2F)c2ccccc21`, 11 nM.
On the same count and under the same terms, the same measure for `O=C1Nc2ccccc2C(c2ccccc2F)=NC1NC(=O)C(O)c1ccccc1` (stereo not drawn): 100000 nM; for `N[C@H](Cc1ccccc1)C(=O)NC1N=C(c2ccccc2)c2ccccc2NC1=O` (stereo partly drawn): 3100 nM.
In turn, `CC(C)(C)OC(=O)N[C@H](Cc1c[nH]c2ccccc12)C(=O)NC1N=C(c2ccccc2)c2ccccc2NC1=O` (stereo partly drawn) had a half-maximal inhibitory concentration (IC50) of 6000 nM.
Consider `O=C(/C=C/c1ccccc1)NC1N=C(c2ccccc2F)c2ccccc2NC1=O` (stereo not drawn), for which the IC50 is 11 nM.
Molecule `O=C(NC1N=C(c2ccccc2F)c2ccccc2NC1=O)c1ccc([N+](=O)[O-])cc1` (stereo not drawn) gave an IC50 of 110 nM.
Turning to `NC1N=C(c2ccccc2F)c2ccccc2NC1=O` (stereo not drawn), the IC50 was over 100000 nM.
Regarding `CCOC(=O)CN1C(=O)C(NC(=O)c2ccc(Cl)cc2)N=C(c2ccccc2F)c2ccccc21` (stereo not drawn), the IC50 came out at 110 nM.
As for `O=C1Nc2ccccc2C(c2ccccc2)=NC1NCCc1c[nH]c2ccccc12` (stereo not drawn), the IC50 was determined as 3000 nM.
The same measure, in the same setting: as for `O=C(NC1N=C(c2ccccc2F)c2ccccc2NC1=O)c1cc2ccccc2[nH]1` (stereo not drawn), the figure is 2.1 nM.
As for `CN1C(=O)C(NC(=O)c2ccc(C(C)(C)C)cc2)N=C(c2ccccc2F)c2ccccc21` (stereo not drawn), the IC50 is 100 nM.
The same measure, in the same setting: as for `O=C(NC1N=C(c2ccccc2)c2ccccc2NC1=O)c1cccc(Cl)c1` (stereo not drawn), the figure is 81 nM; as for `O=C(NC1N=C(c2ccccc2)c2ccccc2NC1=O)c1ccc(F)cc1` (stereo not drawn), 480 nM; as for `O=C(NC1N=C(c2ccccc2F)c2ccccc2N(C(=O)c2ccc(Cl)cc2)C1=O)c1ccc(Cl)cc1` (stereo not drawn), 18 nM.
For `O=C(Cc1cccc2sccc12)NC1N=C(c2ccccc2F)c2ccccc2NC1=O` (stereo not drawn), the IC50 amounted to 1000 nM.
The molecule `CN1C(=O)C(NC(=O)c2cc3ccccc3n2C)N=C(c2ccccc2)c2ccccc21` (stereo not drawn) showed an IC50 of 1.4 nM.
On the same count and under the same terms, as for `O=C(NC1N=C(c2ccccc2F)c2ccccc2NC1=O)c1ccsc1` (stereo not drawn), the figure is 150 nM.
In turn, `CN1C(=O)C(NC(=O)c2ccc(C(F)(F)F)cc2)N=C(c2ccccc2F)c2ccccc21` (stereo not drawn) showed an IC50 of 20 nM.
Same read-out and setting: the same measure for `O=C(O)CN1C(=O)C(NC(=O)c2cc3ccccc3[nH]2)N=C(c2ccccc2)c2ccccc21` (stereo not drawn): 1.4 nM; for `CN1C(=O)C(NC(=O)c2ccc(Cl)cc2)N=C(c2ccccc2F)c2ccccc21` (stereo not drawn): 2.3 nM.
The same measure, in the same setting: the same measure for `Cn1c(C(=O)NC2N=C(c3ccccc3F)c3ccccc3NC2=O)cc2ccccc21` (stereo not drawn): 4.7 nM.
`O=C(NC1N=C(c2ccccc2)c2ccccc2NC1=O)c1ccc(O)cc1` (stereo not drawn) yielded an IC50 of 1800 nM.
On the same count and under the same terms, the same measure for `O=C1CN=C(c2ccccc2Cl)c2cc([N+](=O)[O-])ccc2N1` [CLONAZEPAM]: over 100000 nM.
On the same count and under the same terms, as for `O=C(NC1N=C(c2ccccc2)c2ccccc2NC1=O)c1cnccn1` (stereo not drawn), the figure is over 10000 nM; as for `CN1C(=O)C(NC(=O)c2ccc(Cl)cc2)[N+]([O-])=C(c2ccccc2F)c2ccccc21` (stereo not drawn), 66 nM; as for `O=C(NC1N=C(c2ccccc2)c2ccccc2NC1=O)c1ccc(Cl)c(Cl)c1` (stereo not drawn), 29 nM.
In turn, `COc1ccc(C(=O)NC2N=C(c3ccccc3F)c3ccccc3NC2=O)cc1` (stereo not drawn) registered an IC50 of 96 nM.
With `CN(C(=O)c1cc2ccccc2[nH]1)C1N=C(c2ccccc2)c2ccccc2NC1=O` (stereo not drawn), the IC50 worked out at 13000 nM.
Still for that read-out and setting: the same measure for `O=C(NC1N=C(c2ccccc2F)c2ccccc2NC1=O)c1cc2cc(O)ccc2[nH]1` (stereo not drawn): 71 nM.

For a further assay, the target named is T1, Cholecystokinin receptor type A. The experiment in a line: Half-maximal inhibition of [125I]CCK-8 binding to cholecystokinin receptor from rat pancreatic tissue.
Details: not given
The molecule `CN1C(=O)[C@@H](NC(=O)/C=C/c2ccccc2)N=C(c2ccccc2)c2ccccc21` returned an IC50 of 0.3 nM.
`CC(C)CCC(=O)N[C@H]1N=C(c2ccccc2)c2ccccc2N(C)C1=O` registered an IC50 of 780 nM.
Still for that read-out and setting: as for `CN1C(=O)C(NC(=O)[C@H](Cc2ccccc2)NC(=O)OC(C)(C)C)N=C(c2ccccc2F)c2ccccc21` (stereo partly drawn), the figure is 340 nM.
The same measure, in the same setting: the same measure for `CN1C(=O)[C@H](NC(=O)C2CCCCC2)N=C(c2ccccc2)c2ccccc21`: over 10000 nM; for `CCOC(=O)CN1C(=O)C(NC(=O)c2ccccc2Cl)N=C(c2ccccc2F)c2ccccc21` (stereo not drawn): over 30000 nM.
`CN1C(=O)C(NC(=O)c2ccc(Cl)cc2N)N=C(c2ccccc2)c2ccccc21` (stereo not drawn) yielded an IC50 of 9 nM.
The molecule `CN1C(=O)C(N)N=C(c2ccccc2F)c2ccccc21` (stereo not drawn) yielded an IC50 of 57000 nM.
`CCOC(=O)CN1C(=O)C(NC=O)N=C(c2ccccc2)c2ccccc21` (stereo not drawn) showed an IC50 of over 100000 nM.

Another assay has as its system Mus musculus. The experiment in a line: Ability to antagonize CCK-8 inhibition of charcoal meal gastric emptying in mice, after oral administration. The assay is classed as functional. To be noted: Stomach. An outline of the steps: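 Mice dosed orally with test compound at one or more dose levels (N ≥ 10/dose) 1 h before CCK-8 (80 μg/kg, sc). CCK-8 given 5 min before a charcoal meal. Gastric emptying measured 5 min after the meal.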
Broadly, the ED50 is the dose that gives a 50% effect, or the effect in half of the subjects. Read a low ED50 as an effect at a small dose. The molecule `O=C(NC1N=C(c2ccccc2F)c2ccccc2NC1=O)c1ccc(Cl)cc1` (stereo not drawn) returned an ED50 of 1.4 mg/kg.
Same read-out and setting: as for `CN1C(=O)C(NC(=O)c2cc3ccccc3[nH]2)N=C(c2ccccc2)c2ccccc21` (stereo not drawn), the figure is 0.08 mg/kg; as for `CN1C(=O)[C@H](NC(=O)c2cc3ccccc3[nH]2)N=C(c2ccccc2)c2ccccc21`, 0.4 mg/kg; as for `CN1C(=O)[C@@H](NC(=O)c2cc3ccccc3[nH]2)N=C(c2ccccc2)c2ccccc21` [DEVAZEPIDE], 0.04 mg/kg.
In the case of `CN1C(=O)C(NC(=O)c2cc3ccccc3n2C)N=C(c2ccccc2)c2ccccc21` (stereo not drawn), the ED50 was found to be 1.9 mg/kg.
The molecule `O=C(O)CN1C(=O)C(NC(=O)c2cc3ccccc3[nH]2)N=C(c2ccccc2)c2ccccc21` (stereo not drawn) displayed a 50% effective dose (ED50) of 0.5 mg/kg.
`CN1C(=O)C(NC(=O)c2ccc(Cl)cc2)N=C(c2ccccc2F)c2ccccc21` (stereo not drawn): the 50% effect level (ED50) was put at a dose of 0.2 mg/kg.

Test system in the next assay: not listed separately
Briefly: Ratio of IC50 CCK(pancreas)/ IC50BZD (brain). It is filed as functional.
Details: not given
As for `O=C1CN=C(c2ccccc2Cl)c2cc([N+](=O)[O-])ccc2N1` [CLONAZEPAM], the Ratio was over 58000.
